Experimental findings from ChEMBL document CHEMBL1124504, “Azido glycols: potent, low molecular weight renin inhibitors containing an unusual post scissile site residue” (J Med Chem, 1989) are described below.

As a reminder, the solubility is the concentration that dissolves in the medium under given conditions. By IC50 is commonly meant the concentration that inhibits the measured activity by half.

Data set [1] deals with Rattus norvegicus. Briefly: Plasma levels in the systemic blood vessel of rat after 10 min of administration of 10 mg/kg intraduodenally. It is filed as functional, organism-based. The arrangement: dose 10 mg/kg. The procedure, abridged: (§1)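 Male Sprague-Dawley rats, fasted overnight, ≥150 g, under inactin (80 mg/kg ip), pylorus ligated. Carotid and portal vein catheterized. 10 mg/kg injected into the duodenum; paired blood drawn at 10 min. Plasma acetonitrile-precipitated, serially diluted, dried.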

Data set [2] deals with Rattus norvegicus. Briefly: Plasma levels in the portal blood vessel of rat after 10 min of administration of 10 mg/kg intraduodenally. It is filed as functional, organism-based. The arrangement: dose 10 mg/kg. In outline: as §1
Data set [3] can be described thus: Solubility in pH 6.5 buffer. It counts as physicochemical. In outline:
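About 10 mg shaken in 1 mL 0.01 M phosphate buffer, pH 6.5, for 24 h at 37 °C. Suspension filtered through glass wool, diluted in mobile phase, and quantified by HPLC with detection at 214 nm; reported as mg/mL.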

Data set [4] deals with T1, Renin (Homo sapiens, UniProt P00797).
T1 sequence (P00797 whole entry): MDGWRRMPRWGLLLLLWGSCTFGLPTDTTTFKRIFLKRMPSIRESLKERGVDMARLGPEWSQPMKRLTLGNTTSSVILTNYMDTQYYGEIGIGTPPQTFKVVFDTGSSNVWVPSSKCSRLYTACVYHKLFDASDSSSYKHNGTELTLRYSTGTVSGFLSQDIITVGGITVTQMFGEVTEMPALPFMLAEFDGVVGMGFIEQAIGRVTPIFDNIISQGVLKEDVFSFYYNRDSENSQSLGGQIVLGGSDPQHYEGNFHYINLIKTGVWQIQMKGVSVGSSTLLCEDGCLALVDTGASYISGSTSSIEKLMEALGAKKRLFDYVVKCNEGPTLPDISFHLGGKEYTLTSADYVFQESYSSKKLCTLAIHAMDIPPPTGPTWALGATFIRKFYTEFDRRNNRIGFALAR
Briefly: Inhibitory activity against purified human renal renin at pH 6.0.

For data set [5], the species on record is Rattus norvegicus. Briefly: In vitro intestinal permeability in rats. It counts as ADME. In outline:
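Rat jejunum removed after cervical dislocation, washed with balanced electrolyte solution at 4 °C. Central 30 cm mounted for recirculating luminal perfusion (30 mL) at 37 °C under 95% O2-5% CO2. Inhibitor added mucosally at 100 μM with 3H-PEG-900 baseline marker. Mucosal and serosal samples taken every 15 min for 150 min. Inhibitor measured by HPLC-UV and PEG by scintillation. P = J/ΔC from steady-state (45-120 min) regression, cm/h; mean ± SE, n = 2.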

Data set [6] has as its target T1, Renin. Briefly: Inhibitory activity against human plasma renin at pH 7.4. It counts as cell-free.
The target of data set [7] is T1, Renin. Put plainly: Inhibitory activity against purified human renal renin at pH 6.0.

Molecules are shown by their SMILES. Values after ≈ are worked out from the molar mass of the structure shown.

For `COc1ccc(C[C@H](NC(=O)C(C)C)C(=O)N[C@@H](Cc2c[nH]cn2)C(=O)N[C@H](CC2CCCCC2)[C@H](O)[C@H](O)CN=[N+]=[N-])cc1`, the Plasma level in the data set with Rattus norvegicus [1] was 12 ng/mL; with Rattus norvegicus [2] it was 53 ng/mL.

Turning to `COc1ccc(C[C@H](NC(=O)C(C)C)C(=O)N[C@@H](Cc2cnc[nH]2)C(=O)N[C@H](CC2CCCCC2)[C@H](O)[C@H](O)CN=[N+]=[N-])cc1`, in data set [3], the solubility turned out to be 0.029 mg/mL (≈ 46.3 µM). Further, the results for the IC50 against Renin [4] and on Renin [6] were 2 nM and 10 nM, respectively. Moreover, the Permeability in the data set listed under Rattus norvegicus [5] is given as 0.79 cm (10e3*hr)-1.

`CC(C)(C)OC(=O)N[C@@H](Cc1ccccc1)C(=O)N[C@@H](Cc1cnc[nH]1)C(=O)N[C@H](CC1CCCCC1)[C@H](O)CN=[N+]=[N-]` showed an IC50 on Renin [7] of 7.5 nM.

With `CC(C)(C)OC(=O)N[C@@H](Cc1ccccc1)C(=O)N[C@@H](Cc1c[nH]cn1)C(=O)N[C@H](CC1CCCCC1)[C@H](O)[C@@H](O)CN=[N+]=[N-]`, the IC50 against Renin [7] stood at 26 nM.

In data set [3], `[N-]=[N+]=NC[C@@H](O)[C@@H](O)[C@@H](CC1CCCCC1)NC(=O)[C@H](Cc1c[nH]cn1)NC(=O)[C@H](Cc1ccccc1)NC(=O)C1CCOCC1` had a solubility of 0.023 mg/mL (≈ 36 µM). For the same molecule, the IC50 against Renin [4] came to 0.7 nM; at Renin [6], 7.6 nM.

Turning to `CC(C)(C)OC(=O)N[C@@H](Cc1ccccc1)C(=O)N[C@@H](Cc1cnc[nH]1)C(=O)N[C@H](CC1CCCCC1)[C@H](O)C(O)(CO)CN=[N+]=[N-]` (stereo partly drawn), at Renin [7], the 50% inhibitory concentration (IC50) was found to be 4.8 nM.

Take `C=C(CN=[N+]=[N-])[C@@H](O)[C@@H](CC1CCCCC1)NC(=O)[C@H](Cc1c[nH]cn1)NC(=O)[C@H](Cc1ccccc1)NC(=O)OC(C)(C)C`: inhibition on Renin [7] was half-maximal at 55 nM (IC50).

In the case of `Cn1c(=O)c2[nH]cnc2n(C)c1=O.O` [THEOPHYLLINE], the Permeability in the data set filed under Rattus norvegicus [5] was 22.35 cm (10e3*hr)-1.

`[N-]=[N+]=NC[C@@H](O)[C@@H](O)[C@@H](CC1CCCCC1)NC(=O)[C@H](Cc1cnc[nH]1)NC(=O)[C@H](Cc1ccccc1)NC(=O)N1CCOCC1` had a solubility in data set [3] of 2.6 mg/mL (≈ 4060 µM). In addition, the IC50 at Renin [4] is 0.67 nM; on Renin [6] it was 2.4 nM.

In turn, `CC(C)(C)OC(=O)N[C@@H](Cc1ccccc1)C(=O)N[C@@H](Cc1c[nH]cn1)C(=O)N[C@H](CC1CCCCC1)[C@H](O)C(=O)CN=[N+]=[N-]` came in with an IC50 against Renin [7] of 5.4 nM.

Turning to `COc1ccc(C[C@H](NC(=O)N2CCOCC2)C(=O)N[C@@H](Cc2c[nH]cn2)C(=O)N[C@H](CC2CCCCC2)[C@H](O)[C@H](O)CN=[N+]=[N-])cc1`, the solubility in data set [3] amounted to 1 mg/mL (≈ 1490 µM). The IC50 came out at 4 nM against Renin [4] and 20 nM at Renin [6]. For the same molecule, the Plasma level was 15 ng/mL in the data set with Rattus norvegicus [1] and 230 ng/mL in the data set on Rattus norvegicus [2]. In addition, in the data set listed under Rattus norvegicus [5], the Permeability is listed as 4.25 cm (10e3*hr)-1.

At Renin [7], `CC(C)(C)OC(=O)N[C@@H](Cc1ccccc1)C(=O)N[C@@H](Cc1cnc[nH]1)C(=O)N[C@H](CC1CCCCC1)[C@H](O)[C@@H](CO)CN=[N+]=[N-]` returned an IC50 of 370 nM.

At Renin [7], `CC(C)(C)OC(=O)N[C@@H](Cc1ccccc1)C(=O)N[C@@H](Cc1c[nH]cn1)C(=O)N[C@H](CC1CCCCC1)[C@H](O)CCN=[N+]=[N-]` showed an IC50 of 20 nM.

The molecule `CC(C)C(=O)N[C@@H](Cc1ccccc1)C(=O)N[C@@H](Cc1c[nH]cn1)C(=O)N[C@H](CC1CCCCC1)[C@H](O)[C@H](O)CN=[N+]=[N-]` gave a solubility in data set [3] of 0.013 mg/mL (≈ 21.8 µM). Further, the IC50 at Renin [4] worked out at 0.55 nM; on Renin [6], 3.3 nM.

Regarding `CC(C)(C)OC(=O)N[C@@H](Cc1ccccc1)C(=O)N[C@@H](Cc1c[nH]cn1)C(=O)N[C@H](CC1CCCCC1)[C@H](O)[C@H](O)CN=[N+]=[N-]`, the figures for the IC50 against Renin [4], against Renin [7] and against Renin [6] were 0.4 nM, 0.4 nM and 9 nM, respectively.

For `CC(C)(C)OC(=O)N[C@@H](Cc1ccccc1)C(=O)N[C@@H](Cc1c[nH]cn1)C(=O)N[C@H](CC1CCCCC1)[C@H](O)[C@H](CO)CN=[N+]=[N-]`, inhibition at Renin [7] was half-maximal at 10 nM (IC50).
